Laboratory results reported in article PMC8841436 (Clinical and Translational Science, 2021).

Tests used:
[1] = test system: lymphocyte subpopulations (T/B/NK/monocyte counts); assay: Flow cytometry analysis of immune cell subsets in whole blood, part B; assay type: in vivo, human
In short: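 Healthy volunteers got oral liquid test compound (7.5, 15, 30, 60 or 90 mg) or matching placebo once daily for 10 days, fasted. Whole blood was drawn predose on days 1, 4 and 10. Flow cytometry counted T, B, NK and monocytes with CD3, CD4, CD8, CD14, CD19 and CD16/56 antibodies. Naïve (CD19+ CD27-) and memory (CD19+ CD27+) B cells were also counted. Error bars are SD.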

[2] = Plasma pharmacokinetics, part B; conditions: human, in vivo, n = 8
[3] = test system: experimental autoimmune encephalomyelitis; assay: Experimental autoimmune encephalomyelitis; assay type: in vivo; conditions: EAE mouse model; unpublished data
[4] = Plasma protein binding by equilibrium dialysis; assay type: in vitro ADME; conditions: human
healthy volunteers = assay: Phase 1 safety and tolerability; assay type: in vivo, human; conditions: for Diarrhea, participants with adverse event / Headache, participants with adverse event: part B MAD
[5] = Urine pharmacokinetics, 60 mg cohort part A; assay type: in vivo, human
[6] = Plasma pharmacokinetics, part A; assay type: in vivo, human; conditions: for half-life / Tmax / AUC(0-inf) / AUC(0-t) / Cmax: human, in vivo
[7] = 7.5 mg q.d. 10 days, 8 participants
[8] = 15 mg q.d. 10 days, 8 participants
[9] = 30 mg q.d. 10 days, 8 participants
[10] = 60 mg q.d. 10 days, 8 participants
[11] = 90 mg q.d. 10 days, 8 participants
[12] = all tolebrutinib doses, 40 participants

C=CC(=O)N1CCC[C@@H](n2c(=O)n(-c3ccc(Oc4ccccc4)cc3)c3c(N)nccc32)C1 [tolebrutinib]
circulating total B cell levels (both naïve and memory B cells) ([1]; day 4 and day 10, all part B cohorts): Elevated | B cell depletion ([1]; part B MAD): did not result in B cell depletion | other immune cell populations: T cells (total CD3, CD4, CD8), monocytes, NK ([1]; part B MAD): No changes | AUC ([2]; 7.5 mg, AUC0‐24, MAD 7.5 mg q.d., Day 1, mean): 2.12 ng·h/mL | AUC ([2]; 7.5 mg, AUC0‐24, MAD 7.5 mg q.d., Day 10, mean): 3.07 ng·h/mL | Cmax ([2]; 7.5 mg, MAD 7.5 mg q.d., Day 1, mean): 1.17 ng/mL | Cmax ([2]; 7.5 mg, MAD 7.5 mg q.d., Day 10, mean): 1.32 ng/mL | Tmax ([2]; 7.5 mg, MAD 7.5 mg q.d., Day 1, median (min – max)): 1 h | Tmax ([2]; 7.5 mg, MAD 7.5 mg q.d., Day 10, median (min – max)): 1 h | half-life ([2]; 7.5 mg, t 1/2, MAD 7.5 mg q.d., Day 1, mean): 1.45 h | half-life ([2]; 7.5 mg, t 1/2, MAD 7.5 mg q.d., Day 10, mean): 1.57 h | AUC ([2]; 15 mg, AUC0‐24, MAD 15 mg q.d., Day 1, mean): 3.82 ng·h/mL | AUC ([2]; 15 mg, AUC0‐24, MAD 15 mg q.d., Day 10, mean): 5.85 ng·h/mL | Cmax ([2]; 15 mg, MAD 15 mg q.d., Day 1, mean): 1.96 ng/mL | Cmax ([2]; 15 mg, MAD 15 mg q.d., Day 10, mean): 2.51 ng/mL | Tmax ([2]; 15 mg, MAD 15 mg q.d., Day 1, median (min – max)): 1 h | Tmax ([2]; 15 mg, MAD 15 mg q.d., Day 10, median (min – max)): 1 h | half-life ([2]; 15 mg, t 1/2, MAD 15 mg q.d., Day 1, mean): 1.4 h | half-life ([2]; 15 mg, t 1/2, MAD 15 mg q.d., Day 10, mean): 1.68 h | AUC ([2]; 30 mg, AUC0‐24, MAD 30 mg q.d., Day 1, mean): 9.67 ng·h/mL | AUC ([2]; 30 mg, AUC0‐24, MAD 30 mg q.d., Day 10, mean): 14.9 ng·h/mL | Cmax ([2]; 30 mg, MAD 30 mg q.d., Day 1, mean): 6.25 ng/mL | Cmax ([2]; 30 mg, MAD 30 mg q.d., Day 10, mean): 7.46 ng/mL | Tmax ([2]; 30 mg, MAD 30 mg q.d., Day 1, median (min – max)): 0.75 h | Tmax ([2]; 30 mg, MAD 30 mg q.d., Day 10, median (min – max)): 1 h | half-life ([2]; 30 mg, t 1/2, MAD 30 mg q.d., Day 1, mean): 1.6 h | half-life ([2]; 30 mg, t 1/2, MAD 30 mg q.d., Day 10, mean): 2.02 h | AUC ([2]; 60 mg, AUC0‐24, MAD 60 mg q.d., Day 1, mean): 24.3 ng·h/mL | AUC ([2]; 60 mg, AUC0‐24, MAD 60 mg q.d., Day 10, mean): 18.2 ng·h/mL | Cmax ([2]; 60 mg, MAD 60 mg q.d., Day 1, mean): 8.47 ng/mL | Cmax ([2]; 60 mg, MAD 60 mg q.d., Day 10, mean): 6.69 ng/mL | Tmax ([2]; 60 mg, MAD 60 mg q.d., Day 1, median (min – max)): 1.25 h | Tmax ([2]; 60 mg, MAD 60 mg q.d., Day 10, median (min – max)): 1.5 h | half-life ([2]; 60 mg, t 1/2, MAD 60 mg q.d., Day 1, mean): 1.98 h | half-life ([2]; 60 mg, t 1/2, MAD 60 mg q.d., Day 10, mean): 2.37 h | AUC ([2]; 90 mg, AUC0‐24, MAD 90 mg q.d., Day 1, mean): 35.5 ng·h/mL | AUC ([2]; 90 mg, AUC0‐24, MAD 90 mg q.d., Day 10, mean): 56.6 ng·h/mL | Cmax ([2]; 90 mg, MAD 90 mg q.d., Day 1, mean): 19.3 ng/mL | Cmax ([2]; 90 mg, MAD 90 mg q.d., Day 10, mean): 21.7 ng/mL | Tmax ([2]; 90 mg, MAD 90 mg q.d., Day 1, median (min – max)): 1 h | Tmax ([2]; 90 mg, MAD 90 mg q.d., Day 10, median (min – max)): 1.5 h | half-life ([2]; 90 mg, t 1/2, MAD 90 mg q.d., Day 1, mean): 2.1 h | half-life ([2]; 90 mg, t 1/2, MAD 90 mg q.d., Day 10, mean): 2.83 h | Protection from disease induction [3]: dose‐dependent protection | fraction unbound [4]: ~0.065 | Serious treatment-emergent adverse events (healthy volunteers; part A (SAD)): no serious treatment‐emergent adverse events | Tolerability (healthy volunteers; part A (SAD), single doses 5-120 mg): well‐tolerated | Severity of treatment-related TEAEs (healthy volunteers; part B (MAD), all combined dose groups): mild | Diarrhea, participants with adverse event (healthy volunteers; [7]): 1 | Headache, participants with adverse event (healthy volunteers; [7]): 2 | Diarrhea, participants with adverse event (healthy volunteers; [8]): 1 | Headache, participants with adverse event (healthy volunteers; [8]): 1 | Diarrhea, participants with adverse event (healthy volunteers; [9]): 2 | Headache, participants with adverse event (healthy volunteers; [9]): 1 | Diarrhea, participants with adverse event (healthy volunteers; [10]): 0 | Headache, participants with adverse event (healthy volunteers; [10]): 0 | Diarrhea, participants with adverse event (healthy volunteers; [11]): 5 | Headache, participants with adverse event (healthy volunteers; [11]): 0 | Diarrhea, participants with adverse event (healthy volunteers; [12]): 9 | Headache, participants with adverse event (healthy volunteers; [12]): 4 | CL renal ([5]; human, urine, po, 60 mg): ~5 mL/min | total mean amount recovered unchanged in urine ([5]; single oral 60 mg, fasted, after 12 h): 4.2 µg | half‐life (mean) ([6]; after oral administration, fasting, across doses): 1.5 to 2 h | Dose proportionality of exposure ([6]; dose levels between 15 and 60 mg): approximately dose proportional | half-life ([6]; half‐life, plasma, as summarised in CSF section): 1.5 to 2 h | Tmax ([6]; po): ~1 h | AUC(0-inf) ([6]; po, 5 mg): 1.39 ng·h/mL | AUC(0-t) ([6]; po, 5 mg): 0.57 ng·h/mL | Cmax ([6]; po, 5 mg): 0.369 ng/mL | Tmax ([6]; po, 5 mg): 1 h | half-life ([6]; po, 5 mg, t 1/2, SAD, single oral 5 mg, fasting, mean, n = 6): 1.92 h | AUC(0-inf) ([6]; po, 15 mg): 4.06 ng·h/mL | AUC(0-t) ([6]; po, 15 mg): 3.67 ng·h/mL | Cmax ([6]; po, 15 mg): 1.97 ng/mL | Tmax ([6]; po, 15 mg): 1 h | half-life ([6]; po, 15 mg, t 1/2, SAD, single oral 15 mg, fasting, mean, n = 6): 1.39 h | AUC(0-inf) ([6]; po, 30 mg): 6.46 ng·h/mL | AUC(0-t) ([6]; po, 30 mg): 6.04 ng·h/mL | Cmax ([6]; po, 30 mg): 3.12 ng/mL | Tmax ([6]; po, 30 mg): 1 h | half-life ([6]; po, 30 mg, t 1/2, SAD, single oral 30 mg, fasting, mean, n = 6): 1.47 h | AUC(0-inf) ([6]; po, 60 mg): 15.9 ng·h/mL | AUC(0-t) ([6]; po, 60 mg): 15.6 ng·h/mL | Cmax ([6]; po, 60 mg): 6.89 ng/mL | Tmax ([6]; po, 60 mg): 1.5 h | half-life ([6]; po, 60 mg, t 1/2, SAD, single oral 60 mg, fasting, mean, n = 6): 1.67 h | AUC(0-inf) ([6]; po, 120 mg): 62.6 ng·h/mL | AUC(0-t) ([6]; po, 120 mg): 61.6 ng·h/mL | Cmax ([6]; po, 120 mg): 32.3 ng/mL | Tmax ([6]; po, 120 mg): 1 h | half-life ([6]; po, 120 mg, t 1/2, SAD, single oral 120 mg, fasting, mean, n = 6): 2.18 h | Dose proportionality of Cmax and AUC (power model) ([6]; single doses 5 to 120 mg): more than dose proportional
